# Measured values reported in ChEMBL document CHEMBL5661979, “Pharmacological inhibition of BMK1 suppresses tumor growth through promyelocytic leukemia protein” (Cancer Cell, 2010).
# Calls of active or inactive are those of the source. The calls are words filed in the database; no cut-off is given here.
# Columns and labels:
# [1] = Inhibition of PCTAIRE2/ICK in human HeLa cells lysate at 50 uM pre incubated for 15 mins followed by ADP acyl phosphate probe addition and measured after 10 mins by LC-MS/MS analysis relative to control; settings: 25 min, condition cancer
# [2] = biological target: T1, Serine/threonine-protein kinase Sgk3 (Homo sapiens, UniProt Q96BR1); test: Inhibition of SGK3 K1 site in human HeLa cells lysate pre incubated for 15 mins followed by ATP acyl phosphate probe addition and measured after 10 mins by LC-MS/MS analysis; type: subcellular
# T1 sequence (Q96BR1 whole entry): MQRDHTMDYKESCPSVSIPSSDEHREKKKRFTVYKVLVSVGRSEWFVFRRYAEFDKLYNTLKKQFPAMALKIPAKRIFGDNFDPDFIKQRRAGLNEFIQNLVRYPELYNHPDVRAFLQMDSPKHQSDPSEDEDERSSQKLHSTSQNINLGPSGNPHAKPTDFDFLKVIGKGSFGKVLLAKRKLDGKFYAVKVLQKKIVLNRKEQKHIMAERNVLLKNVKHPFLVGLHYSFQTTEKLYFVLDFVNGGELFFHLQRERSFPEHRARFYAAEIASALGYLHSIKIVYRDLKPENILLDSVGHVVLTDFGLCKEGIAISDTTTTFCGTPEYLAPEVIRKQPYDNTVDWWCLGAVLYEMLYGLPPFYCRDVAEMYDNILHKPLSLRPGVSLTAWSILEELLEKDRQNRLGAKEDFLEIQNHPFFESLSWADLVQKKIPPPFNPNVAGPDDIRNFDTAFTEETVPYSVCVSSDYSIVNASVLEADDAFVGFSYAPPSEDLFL
# [3] = biological target: T2, Non-receptor tyrosine-protein kinase TNK1 (Homo sapiens) (UniProt Q13470); test: Inhibition of TNK1 in human HeLa cells lysate at 2 uM pre incubated for 15 mins followed by ADP acyl phosphate probe addition and measured after 10 mins by LC-MS/MS analysis relative to control; type: subcellular; settings: time 25.0 min
# T2 sequence (whole entry): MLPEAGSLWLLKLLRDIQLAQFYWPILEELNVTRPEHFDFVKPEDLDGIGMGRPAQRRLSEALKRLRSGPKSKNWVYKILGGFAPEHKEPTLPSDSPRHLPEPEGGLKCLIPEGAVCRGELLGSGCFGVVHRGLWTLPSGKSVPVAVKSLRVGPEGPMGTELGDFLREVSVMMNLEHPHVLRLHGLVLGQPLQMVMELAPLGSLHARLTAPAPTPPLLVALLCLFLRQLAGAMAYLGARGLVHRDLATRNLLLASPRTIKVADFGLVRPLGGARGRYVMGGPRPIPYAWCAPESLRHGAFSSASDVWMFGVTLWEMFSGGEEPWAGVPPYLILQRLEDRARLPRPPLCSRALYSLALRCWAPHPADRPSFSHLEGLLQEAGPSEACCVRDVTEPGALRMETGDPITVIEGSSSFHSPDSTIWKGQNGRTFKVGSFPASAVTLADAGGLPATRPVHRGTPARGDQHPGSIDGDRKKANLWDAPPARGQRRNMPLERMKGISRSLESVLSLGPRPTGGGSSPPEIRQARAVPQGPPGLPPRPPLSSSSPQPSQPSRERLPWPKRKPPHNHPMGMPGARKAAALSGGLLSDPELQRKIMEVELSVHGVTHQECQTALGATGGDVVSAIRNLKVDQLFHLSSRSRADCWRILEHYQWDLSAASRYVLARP
# [4] = biological target: Ribosomal protein S6 kinase alpha-5 (Homo sapiens, UniProt O75582); test: Inhibition of MSK1 domain 1 in human HeLa cells lysate at 2 uM pre incubated for 15 mins followed by ADP acyl phosphate probe addition and measured after 10 mins by LC-MS/MS analysis relative to control; type: subcellular; settings: time 25.0 min
# Ribosomal protein S6 kinase alpha-5, sequence (O75582 whole entry, looked up, the tested form may be a part): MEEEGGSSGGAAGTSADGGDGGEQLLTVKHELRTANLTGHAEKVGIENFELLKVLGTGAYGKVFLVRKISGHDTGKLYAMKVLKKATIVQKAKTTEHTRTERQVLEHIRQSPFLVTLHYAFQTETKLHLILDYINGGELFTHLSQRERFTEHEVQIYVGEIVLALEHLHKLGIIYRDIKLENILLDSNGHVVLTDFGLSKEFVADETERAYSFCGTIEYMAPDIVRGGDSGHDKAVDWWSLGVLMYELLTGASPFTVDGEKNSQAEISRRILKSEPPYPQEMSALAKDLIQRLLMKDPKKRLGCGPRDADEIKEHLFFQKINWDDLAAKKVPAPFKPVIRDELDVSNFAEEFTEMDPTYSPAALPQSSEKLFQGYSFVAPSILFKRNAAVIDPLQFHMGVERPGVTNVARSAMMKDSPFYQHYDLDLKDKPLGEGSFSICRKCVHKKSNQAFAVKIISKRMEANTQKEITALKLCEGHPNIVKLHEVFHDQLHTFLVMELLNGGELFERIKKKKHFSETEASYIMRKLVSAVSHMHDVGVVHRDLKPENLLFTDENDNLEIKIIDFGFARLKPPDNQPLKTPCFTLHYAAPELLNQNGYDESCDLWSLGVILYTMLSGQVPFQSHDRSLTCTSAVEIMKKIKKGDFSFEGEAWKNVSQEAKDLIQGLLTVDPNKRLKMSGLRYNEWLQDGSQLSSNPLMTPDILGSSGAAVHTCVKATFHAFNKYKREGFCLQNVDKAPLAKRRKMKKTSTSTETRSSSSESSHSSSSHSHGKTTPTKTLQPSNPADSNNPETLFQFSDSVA
# [5] = biological target: Serine/threonine-protein kinase 4 (Homo sapiens, UniProt Q13043); test: Inhibition of MST1 in human HeLa cells lysate pre incubated for 15 mins followed by ADP acyl phosphate probe addition and measured after 10 mins by LC-MS/MS analysis; type: subcellular
# Serine/threonine-protein kinase 4, sequence (Q13043 whole entry): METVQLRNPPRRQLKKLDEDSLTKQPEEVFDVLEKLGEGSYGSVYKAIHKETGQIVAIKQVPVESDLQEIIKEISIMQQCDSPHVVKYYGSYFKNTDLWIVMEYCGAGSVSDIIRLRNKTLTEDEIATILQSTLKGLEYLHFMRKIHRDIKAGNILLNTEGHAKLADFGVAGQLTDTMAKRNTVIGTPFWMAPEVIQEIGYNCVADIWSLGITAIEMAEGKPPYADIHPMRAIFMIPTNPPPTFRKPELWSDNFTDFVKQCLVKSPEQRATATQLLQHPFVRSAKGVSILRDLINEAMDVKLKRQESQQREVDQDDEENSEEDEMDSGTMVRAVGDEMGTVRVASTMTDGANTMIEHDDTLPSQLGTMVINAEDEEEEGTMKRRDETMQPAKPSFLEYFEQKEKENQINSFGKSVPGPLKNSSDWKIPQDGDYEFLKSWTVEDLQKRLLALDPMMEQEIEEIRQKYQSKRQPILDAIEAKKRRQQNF
# [6] = test system: HeLa; test: Antitumor activity against human HeLa cells xenografted in NOD/SCID mouse assessed as reduction tumor growth at 50 mg/kg, ip administered on day 7 post implantation measured after 28 days; type: functional, organism-based; settings: time 21.0 day
# Procedure, shortened: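 HeLa cells (5×10^5, in DMEM) were injected s.c. into the right flank of 6-week-old Nod/Scid mice on day 0. Dosing was 50 mg/kg i.p. twice daily, starting on day 1, 7 or 14 and continuing to day 28; controls received carrier. 6 mice per treated group. Tumors were measured every 2–3 days.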
# [7] = Inhibition of MST4/YSK1 in human HeLa cells lysate at 2 uM pre incubated for 15 mins followed by ADP acyl phosphate probe addition and measured after 10 mins by LC-MS/MS analysis relative to control; settings: 25 min, condition cancer
# [8] = biological target: Serine/threonine-protein kinase B-raf (Homo sapiens, UniProt P15056); test: Inhibition of BRAF in human HeLa cells lysate at 10 uM pre incubated for 15 mins followed by ADP acyl phosphate probe addition and measured after 10 mins by LC-MS/MS analysis relative to control; type: subcellular; settings: time 25.0 min
# Serine/threonine-protein kinase B-raf, sequence (P15056 whole entry, the tested form may be a part): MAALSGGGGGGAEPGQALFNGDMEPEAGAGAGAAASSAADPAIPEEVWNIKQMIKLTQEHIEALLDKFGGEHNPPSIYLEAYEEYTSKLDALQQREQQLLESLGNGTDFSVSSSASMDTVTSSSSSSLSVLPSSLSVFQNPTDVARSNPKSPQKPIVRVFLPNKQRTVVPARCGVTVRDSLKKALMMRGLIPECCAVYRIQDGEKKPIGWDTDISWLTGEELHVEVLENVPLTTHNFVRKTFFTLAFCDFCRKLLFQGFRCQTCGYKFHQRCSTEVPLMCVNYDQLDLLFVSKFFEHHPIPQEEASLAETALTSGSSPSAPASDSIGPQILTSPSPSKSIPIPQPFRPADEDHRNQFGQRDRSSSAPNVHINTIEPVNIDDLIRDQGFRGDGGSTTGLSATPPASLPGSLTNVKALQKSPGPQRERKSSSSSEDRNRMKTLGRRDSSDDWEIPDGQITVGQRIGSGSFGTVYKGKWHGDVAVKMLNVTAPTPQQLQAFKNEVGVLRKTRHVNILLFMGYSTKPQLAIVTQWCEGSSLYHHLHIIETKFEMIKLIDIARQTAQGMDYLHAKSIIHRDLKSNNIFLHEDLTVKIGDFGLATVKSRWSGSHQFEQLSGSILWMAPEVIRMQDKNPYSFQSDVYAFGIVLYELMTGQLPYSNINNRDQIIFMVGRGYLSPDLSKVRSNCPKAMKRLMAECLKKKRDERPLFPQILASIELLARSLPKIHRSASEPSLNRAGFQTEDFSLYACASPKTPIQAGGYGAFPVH
# Procedure, shortened: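 KiNativ-type profiling in HeLa lysate (5 mg/mL total protein). Lysate preincubated 15 min with inhibitor at 50, 10, 2, 0.8 or 0 μM, then ATP or ADP acylphosphate probe added (5 μM final) for 10 min. Reaction stopped with urea and analysed by targeted MS, using up to four fragment ions per kinase peptide-probe conjugate. % inhibition calculated against untreated lysate. Duplicate reactions.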
# [9] = biological target: Cyclin-dependent kinase 1 (Homo sapiens, UniProt P06493); test: Inhibition of CDC2 in human HeLa cells lysate pre incubated for 15 mins followed by ADP acyl phosphate probe addition and measured after 10 mins by LC-MS/MS analysis; type: subcellular
# Cyclin-dependent kinase 1, sequence (P06493 whole entry, the tested form may be a part): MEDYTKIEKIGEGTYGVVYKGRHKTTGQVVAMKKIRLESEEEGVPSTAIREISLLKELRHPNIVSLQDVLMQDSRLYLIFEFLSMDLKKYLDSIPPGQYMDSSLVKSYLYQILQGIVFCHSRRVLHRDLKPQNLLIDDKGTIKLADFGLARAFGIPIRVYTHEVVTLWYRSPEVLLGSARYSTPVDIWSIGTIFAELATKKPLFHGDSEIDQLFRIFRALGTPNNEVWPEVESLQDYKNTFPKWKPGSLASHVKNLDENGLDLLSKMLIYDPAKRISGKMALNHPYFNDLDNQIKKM
# Procedure, shortened: (§1)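 KiNativ profiling in HeLa lysate (5 mg/mL total protein). Lysate incubated 15 min with inhibitor at 50, 10, 2, 0.8 or 0 μM. ATP or ADP acylphosphate probe then added (5 μM final) and reacted 10 min. Reaction stopped with urea and analysed by targeted MS, using up to four fragment ions per kinase peptide-probe conjugate. % inhibition taken against untreated lysate. Run in duplicate.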
# [10] = Toxicity in C57Bl/6 mouse assessed as effect on glucose level at 50 mg/kg, ip for 14 days (reference value: 181 mg/dl); type: organism-based; settings: in vivo, 336 h, time 14 day
# [11] = biological target: Interferon-induced, double-stranded RNA-activated protein kinase (Homo sapiens, UniProt P19525); test: Inhibition of PKR in human HeLa cells lysate pre incubated for 15 mins followed by ADP acyl phosphate probe addition and measured after 10 mins by LC-MS/MS analysis; type: subcellular
# Interferon-induced, double-stranded RNA-activated protein kinase, sequence (P19525 whole entry): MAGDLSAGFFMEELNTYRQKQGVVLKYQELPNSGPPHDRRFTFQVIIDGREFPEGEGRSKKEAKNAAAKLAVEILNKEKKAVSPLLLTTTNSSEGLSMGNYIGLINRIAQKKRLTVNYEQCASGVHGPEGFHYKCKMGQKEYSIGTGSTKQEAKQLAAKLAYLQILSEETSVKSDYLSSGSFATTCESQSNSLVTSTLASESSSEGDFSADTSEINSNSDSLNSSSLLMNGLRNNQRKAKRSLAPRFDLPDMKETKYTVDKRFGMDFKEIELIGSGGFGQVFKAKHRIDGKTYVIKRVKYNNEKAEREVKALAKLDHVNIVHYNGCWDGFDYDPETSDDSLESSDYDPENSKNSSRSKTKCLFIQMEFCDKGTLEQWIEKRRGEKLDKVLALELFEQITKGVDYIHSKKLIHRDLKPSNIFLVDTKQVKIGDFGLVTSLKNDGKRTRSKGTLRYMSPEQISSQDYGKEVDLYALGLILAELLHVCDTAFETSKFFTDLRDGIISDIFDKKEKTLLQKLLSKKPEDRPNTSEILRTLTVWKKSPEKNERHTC
# [12] = biological target: Cyclin-dependent kinase 2 (Homo sapiens, UniProt P24941); test: Inhibition of CDK2 in human HeLa cells lysate at 10 uM pre incubated for 15 mins followed by ATP acyl phosphate probe addition and measured after 10 mins by LC-MS/MS analysis relative to control; type: subcellular; settings: time 25.0 min; procedure, shortened: as §1
# [13] = biological target: RPS6KA1/RPS6KA2/RPS6KA3 (Homo sapiens, UniProt P51812+Q15349+Q15418); test: Inhibition of RSK1/2/3 in human HeLa cells lysate pre incubated for 15 mins followed by ATP acyl phosphate probe addition and measured after 10 mins by LC-MS/MS analysis; type: subcellular
structure (smiles),measurement,setting,value
CCOc1cc(N2CCC(O)CC2)ccc1Nc1ncc2c(n1)N(C)c1ccccc1C(=O)N2C,inhibition at 50 µM,[1],4.1%
same,IC50,[2],> 50 µM
same,inhibition,[3],9.2%
same,inhibition,[4],21.5%
same,IC50,[5],> 50 µM
same,Activity,[6],Active
same,inhibition at 2 µM,[7],11.3%
same,inhibition,[8],2.3%
same,IC50,[9],> 50 µM
same,Activity,[10],126 mg/dL
same,IC50,[11],> 50 µM
same,inhibition,[12],6%
same,IC50,[13],> 50 µM
